ADAM10 inh: human ADAM10 inhibitors, primary screen, biochemical, QFRET, HTS | AID 720582, 2013 | recombinant ADAM10, EDANS/DABCYL FRET peptide cleavage, 3 h | inhibition, % at 7 µM | Disintegrin and metalloproteinase domain-containing protein 10 (Homo sapiens), O14672 | hit rate 0.62% among 370,000;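 active = inhibition above a per-campaign cutoff equal to the mean of compounds falling between control-based bounds plus 3 SD, cut at about 20% in these data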
PLC-gamma1 inh: PLC-gamma1 enzyme inhibitors, primary screen, biochemical, fluorescence, purified enzyme. 1-phosphatidylinositol 4,5-bisphosphate phosphodiesterase gamma-1 (Homo sapiens), P19174. inhibition, % at 12.2 µM. hit rate 0.84% among 370,000. fluorogenic substrate; in the data active = inhibition above about 9.5%
ADAM17 inh: ADAM17 inhibitors, primary screen, biochemical, QFRET; AID 720648, 2013; hit rate 0.83% among 370,000; inhibition, % at 6.95 µM; recombinant ADAM17, EDANS/DABCYL FRET peptide cleavage;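 active = inhibition above the mean of compounds lying between control limits plus 3 SD, set per campaign, cut at about 8.5% in these data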
Tn6 DDE FP: inhibitors of Tn6 peptide binding to fibrin DD(E), primary screen, biochemical, fluorescence polarization, human fibrin, Tn6 probe; Fibrinogen beta chain (Homo sapiens), P02675; Fibrin DD(E) TRITC-Tn6 fluorescence polarization displacement; inhibition, % at 8.3 µM; hit rate 0.21% among 370,000;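 active = inhibition above a per-campaign cutoff: mean of compounds within control limits plus 3 SD, cut at about 15% in these data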
Target sequence (P02675 whole entry, looked up): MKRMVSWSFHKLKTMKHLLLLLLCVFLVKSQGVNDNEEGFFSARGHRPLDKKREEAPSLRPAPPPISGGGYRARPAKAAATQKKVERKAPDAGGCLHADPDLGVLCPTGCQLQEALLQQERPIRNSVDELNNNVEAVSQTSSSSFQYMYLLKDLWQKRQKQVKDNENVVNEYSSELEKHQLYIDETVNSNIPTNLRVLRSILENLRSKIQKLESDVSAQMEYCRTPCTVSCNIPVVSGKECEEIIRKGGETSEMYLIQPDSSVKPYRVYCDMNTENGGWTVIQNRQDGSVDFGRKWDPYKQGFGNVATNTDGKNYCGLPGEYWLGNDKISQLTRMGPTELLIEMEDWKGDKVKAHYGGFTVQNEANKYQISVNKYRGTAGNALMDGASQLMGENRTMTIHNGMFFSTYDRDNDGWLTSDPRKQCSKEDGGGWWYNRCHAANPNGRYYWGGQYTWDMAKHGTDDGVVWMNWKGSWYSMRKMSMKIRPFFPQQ
PLC-beta3 inh: human PLC-beta3 inhibitors, primary screen, biochemical, fluorescence. 1-phosphatidylinositol 4,5-bisphosphate phosphodiesterase beta-3 (Homo sapiens), Q01970. Purified PLC-beta3, fluorogenic substrate. inhibition, % at 12.2 µM. hit rate 0.18% among 370,000; in the data active = inhibition above about 11%
Tn7 DDE FP: inhibitors of Tn7 peptide binding to fibrin DD(E), primary screen, biochemical, fluorescence polarization, human fibrin, Tn7 probe; Fibrinogen beta chain (Homo sapiens), P02675; FP displacement of FITC-Tn7 peptide from fibrin DD(E); 0% = median of compound wells per plate; hit rate 0.13% among 370,000; inhibition, % at 8.3 µM;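 active = inhibition above the mean of compounds falling within the control limits plus 3 SD of them, cut at about 14% in these data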
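Assay system: Human fibrin DD(E) protein | Medium: Tris buffer with calcium and detergent, pH 7.8 | Reagent: 0.1 µM fluorescent Tn7 | Compound dosing: Single point at 8.3 µM | Times: 10 min preincubation, 3 h with tracer, room temperature | Detection: Fluorescence polarization of the labelled Tn7 tracer | Controls: Aha-Tn7 high control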
DDE Tn6 FP ctr: counter-screen hit for Tn6 peptide-fibrin DD(E) binding disruption; inhibition, % at 8.3 µM; TRITC-Tn6 fluorescence polarization displacement; 0% = median of compound wells, not DMSO; hit rate 2% among 680; shares compounds with Tn6 DDE FP;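 active = inhibition above the mean of test compounds lying between the control limits plus 3 SD of those, cut at about 14% in these data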
Tn6 DDE conf: inhibitors of Tn6 peptide binding to fibrin DD(E), confirmation, biochemical, fluorescence polarization, human fibrin, Tn6 probe; FP displacement of TRITC-Tn6 peptide from DD(E); 0% = per-plate median of test wells; AID 720631, 2013; hit rate 10% among 680; shares compounds with Tn6 DDE FP; inhibition, % at 8.3 µM;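 active = inhibition above the mean of compounds lying within the control limits plus 3 SD, cut at about 16% in these data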
Numbers stand for hits; – = inactive; · = no result given. Most compounds without a hit are left out; they make up all but 2.3% or so of the library.

SMILES	ADAM10 inh	PLC-gamma1 inh	ADAM17 inh	Tn6 DDE FP	PLC-beta3 inh	Tn7 DDE FP	DDE Tn6 FP ctr	Tn6 DDE conf
CCOc1ccc(C(=O)Nc2cc(-c3nc4ccccc4[nH]3)ccc2Cl)cc1[N+](=O)[O-]	–	–	–	25	–	–	–	–
Cc1cc(C(F)(F)F)n2nc(-c3cnn(C)c3C(F)(F)F)c(Cl)c2n1	–	–	–	16	–	–	–	–
O=C(Nc1ccccc1)n1ccc2ccc(-c3ccc4cc[nH]c4c3)cc21	–	–	–	–	–	–	·	·
COC(=O)CCCc1nc2ccccc2s1	–	–	–	–	–	–	·	·
Cc1cccc(C(=O)Nc2c(-c3ccc(C(F)(F)F)cc3)nc3ncccn23)c1	–	–	–	–	–	–	·	·
CCN(CC(=O)Nc1c(F)cccc1F)C(=O)c1ccc(S(=O)(=O)N2CCCCCC2)cc1	–	–	–	–	–	–	·	·
Cc1cc(N2CCN(CCO)CC2)n2nc(C)nc2n1	–	–	–	–	–	–	·	·
Cc1ccccc1C(=O)N1CCC(C(=O)Nc2ccc(F)cc2)CC1	–	–	–	15	–	–	–	–
CC(C)(O)C(=O)NNC(=S)Nc1cccc(C(F)(F)F)c1	–	–	–	17	–	–	–	–
CCOC(=O)Cn1c(S(=O)(=O)Cc2ccc(F)cc2)nc(-c2ccccc2)c1-c1ccccc1	–	–	–	–	–	–	·	·
CN1C2=N[C@H](c3cccc(C(F)(F)F)c3)CC(=O)N2/C(=C\c2ccccc2)[C@H]1c1ccccc1	–	–	–	–	–	–	·	·
COc1cc(CCC(=O)OCC(=O)Nc2c(C)cccc2C(C)C)cc(OC)c1OC	–	–	–	16	–	–	–	–
Oc1cc2c(cc1O)C1c3ccc(O)c(O)c3OCC1(O)C2 (centres undefined)	–	–	–	33	–	–	–	21
CCn1c(SCC(=O)Nc2ccc(C(N)=O)cc2)nc2sc(C)c(C)c2c1=O	–	–	–	–	–	–	·	·
CC(C)c1ccc(CNc2nnnn2C)cc1	–	–	–	19	–	–	–	–
CCCCC(=O)Nc1ccc(C(=O)NCC2COc3ccccc3O2)cc1 (centres undefined)	–	–	–	–	–	–	·	·
COC(=O)[C@H]1C[C@@]2(n3ccc4ccccc43)c3ccccc3N(S(=O)(=O)c3ccccc3)[C@H]2N1C(=O)CNC1CCCCC1	–	–	–	–	–	–	·	·
Cc1ccccc1C(=O)N1CCC(C(=O)Nc2ccccn2)CC1	–	–	–	44	–	–	–	–
Cc1cc(C)nc(NC(=O)CSc2nc3ccccc3s2)n1	–	–	–	–	–	–	·	·
O=C(Nc1ccc(Cl)cc1Cl)O[C@@H]1CC[C@@]23CCCN2C(=O)CCC[C@H]3C1	–	–	–	–	–	–	·	·
Brc1ccc(-c2nc3ccccc3s2)s1	–	–	–	–	–	–	·	·
CC(=O)c1ccc(N2CCN(C(=O)c3ccco3)CC2)c(F)c1	–	–	–	–	–	–	·	·
CCn1ccc(=N)cc1	–	–	–	20	–	–	–	–
CCn1c(=O)c2ccccc2n2c(SCC(=O)N3CCCc4ccccc43)nnc12	–	–	–	15	–	–	–	–
CCC(=O)Nc1cc(OC)c(NC(=S)Nc2ccccc2CC)cc1OC	–	–	–	74	–	–	–	–

Screens as filed in PubChem BioAssay.
